Experiment [1] deals with T1, Plekha7 (D175K) PH domain (Homo sapiens, UniProt Q6IQ23, D175K).
T1 sequence (Q6IQ23 164-298 D175K): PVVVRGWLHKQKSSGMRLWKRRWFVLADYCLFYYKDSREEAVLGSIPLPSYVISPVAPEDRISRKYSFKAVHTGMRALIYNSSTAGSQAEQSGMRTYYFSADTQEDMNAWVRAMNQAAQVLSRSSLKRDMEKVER
The experiment in a line: Isothermal titration calorimetry. The experiment is classed as binding. As to conditions: ITC, diC8-PI, D175K mutant versus wild-type PH domain. Put shortly:
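Human Plekha7 PH domain (residues 164–298, D175K mutant alongside wild type) was GST-vector expressed in E. coli BL21. ITC was run at 23 °C: 50 µM PH domain titrated with 0.5–1.0 mM diC8-phosphoinositides (PI(3,4)P2, PI(3,5)P2, PI(4,5)P2, PI(3,4,5)P3) in 30 mM NaCl, 15 mM Tris pH 7.6, 0.2 mM TCEP. Integrated heats were fit to a single-site model for Kd, reported as mean with SD.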
(Isothermal titration calorimetry measures the heat released or taken up as one component is titrated into another.)

In experiment [2] the target is Plekha7-GFP (Pleckstrin homology domain containing, family A member 7, GFP fusion) (human) (UniProt Q6IQ23). The experiment in a line: FRET or BRET. (In general: Bioluminescence resonance energy transfer reports proximity on the nanometre scale.)
Another experiment has as its system mutant KRas CRC cells. As to the kind of experiment: Growth of mutant KRas CRC cells. Format: cell-based. As to conditions: mutant KRas CRC cells (Figure S12C).
The subject of the next experiment is wild type KRas CRC cells. The experiment in a line: Growth of wild type KRas CRC cells. Format: cell-based. As to conditions: wild type KRas CRC cells (Figure S12C).
The next experiment deals with mutant BRaf CRC cells. As to the kind of experiment: Growth of mutant BRaf CRC cells. Format: cell-based. To be noted: mutant BRaf CRC cells (Figure S12C).

The source of these data is publication PMC8925131 (Experimental cell research, 2021).

Plekha7-GFP (Pleckstrin homology domain containing, family A member 7, GFP fusion) (human), sequence (Q6IQ23 whole entry, the tested form may be a part): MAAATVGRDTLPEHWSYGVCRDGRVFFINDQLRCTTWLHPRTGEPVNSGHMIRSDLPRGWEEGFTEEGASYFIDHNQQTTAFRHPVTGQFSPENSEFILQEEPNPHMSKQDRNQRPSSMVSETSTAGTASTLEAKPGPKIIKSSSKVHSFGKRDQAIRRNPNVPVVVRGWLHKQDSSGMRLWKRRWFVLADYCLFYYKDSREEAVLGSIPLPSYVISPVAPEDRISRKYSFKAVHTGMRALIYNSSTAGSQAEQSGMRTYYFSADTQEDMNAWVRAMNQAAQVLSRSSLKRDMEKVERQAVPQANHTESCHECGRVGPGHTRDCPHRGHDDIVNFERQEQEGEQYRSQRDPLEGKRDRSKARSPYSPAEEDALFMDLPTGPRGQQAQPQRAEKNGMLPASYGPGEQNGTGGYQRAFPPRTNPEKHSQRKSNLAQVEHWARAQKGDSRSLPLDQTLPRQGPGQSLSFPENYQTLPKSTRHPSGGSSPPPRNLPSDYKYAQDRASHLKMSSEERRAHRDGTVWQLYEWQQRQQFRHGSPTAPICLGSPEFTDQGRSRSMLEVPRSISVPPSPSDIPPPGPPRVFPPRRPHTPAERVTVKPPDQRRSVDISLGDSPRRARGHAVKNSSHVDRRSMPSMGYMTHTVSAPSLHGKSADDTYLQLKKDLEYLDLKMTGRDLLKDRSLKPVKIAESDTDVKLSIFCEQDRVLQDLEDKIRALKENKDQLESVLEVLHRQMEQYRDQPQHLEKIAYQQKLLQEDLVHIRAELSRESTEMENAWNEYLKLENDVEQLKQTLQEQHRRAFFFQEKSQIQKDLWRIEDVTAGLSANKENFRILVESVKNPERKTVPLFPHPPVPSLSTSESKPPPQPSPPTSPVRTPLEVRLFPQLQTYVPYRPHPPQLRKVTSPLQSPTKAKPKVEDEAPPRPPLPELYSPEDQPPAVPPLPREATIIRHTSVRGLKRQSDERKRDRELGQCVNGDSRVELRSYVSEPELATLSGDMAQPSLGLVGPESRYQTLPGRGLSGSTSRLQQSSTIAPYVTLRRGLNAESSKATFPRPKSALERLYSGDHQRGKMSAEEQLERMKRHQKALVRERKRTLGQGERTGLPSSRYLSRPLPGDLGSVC

For `CCCCCCCC(=O)OC[C@H](COP(=O)(O)O[C@H]1[C@H](O)[C@@H](O)[C@H](OP(=O)(O)O)[C@@H](OP(=O)(O)O)[C@H]1O)OC(=O)CCCCCCC` [PI(3,4)P2], the “increase in affinity for Plekha7 (D175K) compared with the wild-type protein” value in experiment [1] is 10 fold. For “wild-type KRas-RFP (from UniProt P01116 1-189) (natural protein)”, in experiment [2], the average fluorescence lifetime of Plekha7-GFP stood at 1.9 ns.

Regarding `CCCCCCCC(=O)OC[C@H](COP(=O)(O)O[C@@H]1[C@H](O)[C@H](O)[C@@H](OP(=O)(O)O)[C@H](OP(=O)(O)O)[C@H]1O)OC(=O)CCCCCCC` [PI(4,5)P2], in experiment [1], the “change of affinity for Plekha7 (D175K) compared with wild-type” value is on record as “did not change”. For the molecule `CCCCCCCC(=O)OC[C@H](COP(=O)(O)O[C@H]1[C@H](O)[C@@H](OP(=O)(O)O)[C@H](OP(=O)(O)O)[C@@H](OP(=O)(O)O)[C@H]1O)OC(=O)CCCCCCC` [PI(3,4,5)P3], in experiment [1], the “increase in affinity for Plekha7 (D175K) compared with the wild-type protein” value is recorded as 10 fold. Consider `CC1(C)Oc2ccc(-c3csc(Cn4nc(CCO)c5ccccc5c4=O)n3)cc2O1` [PHT-7704, 2-((4-(2,2-dimethylbenzo[d][1,3]dioxol-5-yl)thiazol-2-yl)methyl)-4-(2-hydroxyethyl)phthalazin-1(2H)-one], for which, in the experiment on mutant KRas CRC cells, the “inhibition of mutant KRas CRC cell growth” value was “selective inhibition”. The “effect on growth of wild type KRas CRC cells” value with wild type KRas CRC cells is on record as “without affecting the growth”. In addition, in the experiment with mutant BRaf CRC cells, the “inhibition of growth of mutant BRaf CRC cells” value was “inhibited the growth”.

On to `CCCCCCCCCCCCCCCCCCOC[C@H](COP(=O)(O)OC1C(O)[C@@H](O)C(O)C[C@H]1O)OC` (stereo partly drawn) [DPIEL], for which the “inhibition of mutant KRas CRC cell growth” value in the experiment with mutant KRas CRC cells is recorded as “selective inhibition”. Further, the “effect on growth of wild type KRas CRC cells” value in the experiment with wild type KRas CRC cells is on record as “without affecting the growth”.
